Laboratory results as given in ChEMBL document CHEMBL1156127, “Synthesis, anticonvulsant activity and 3D-QSAR study of some prop-2-eneamido and 1-acetyl-pyrazolin derivatives of aminobenzothiazole” (Eur J Med Chem, 2010).

Experiments:
[1] = species: Mus musculus; experiment: Protection index, ratio of TD50 to ED50 by MES test for albino mouse; type: functional
Procedure, shortened: (§1)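 Mice were trained on a 3.2 cm rod turning at 6 rpm, then dosed ip at 20–1000 µmol/kg and tested at 0.5 h. […] PI = TD50/ED50, with ED50 from the MES test.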

[2] = Neurotoxicity in ip dosed albino mouse during 1 min by rotarod test; type: toxicity, organism-based; settings: in vivo; procedure, shortened: as §1
[3] = system: Mus musculus; experiment: Anticonvulsant activity in ip dosed albino mouse assessed as absence of hind limb tonic extension after 0.5 hrs by MES test; type: functional, Hindlimb; settings: for ED50: Mus musculus, albino, Hindlimb, ip, 0.5 h
Procedure, shortened: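 Mice given compound ip at 20–1000 µmol/kg, suspended in 0.5% methyl cellulose/water. Seizure induced 0.5 h later by electroconvulsometer, 50 mA, 60 cycle alternating current, 0.25 s via ear clip electrodes. Protection is reduced duration or absence of hind limb tonic extension. ED50 from at least three doses giving 10–90% protection.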

[4] = system: Mus musculus; experiment: Anticonvulsant activity in ip dosed albino mouse treated 0.5 hrs before PTZ challenge by scPTZ test; type: functional
Procedure, shortened: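 Compound given ip (20–1000 µmol/kg in 0.5% methyl cellulose) 0.5 h before pentylenetetrazole, which was dissolved in 0.9% NaCl and injected subcutaneously in the posterior midline of mice. Onset and severity of convulsions were scored, and ED50 was derived.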

[5] = system: Mus musculus; experiment: Behavioral effect in albino mouse assessed as change in locomotor activity during 10 mins at 100 umol/kg, ip after 0.5 hrs; type: functional
Procedure, shortened: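 Mouse activity counted by actophotometer for 10 min 24 h before dosing, then again 0.5 h after 100 µmol/kg ip. % change = 100 − [(post × 100)/pre]. N = 6, mean ± SEM, Student's t test at p < 0.05.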

[6] = system: Rattus norvegicus; experiment: CNS toxicity in albino rat assessed as duration of immobility at 100 umol/kg, ip after 0.5 hrs by Porsolt's swimpool test (Rvb= 82 +/- 2.9); settings: in vivo
[7] = system: Rattus norvegicus; experiment: CNS toxicity in albino rat assessed as duration of immobility at 100 umol/kg, ip after 0.5 hrs by Porsolt's swimpool test (Rvb= 104 +/- 1.8); settings: in vivo
[8] = system: Rattus norvegicus; experiment: CNS toxicity in albino rat assessed as duration of immobility at 100 umol/kg, ip after 0.5 hrs by Porsolt's swimpool test (Rvb= 92 +/- 1.2); settings: in vivo

| Structure (SMILES) | PI [1] | TD50 at 1 min [2] [µmol/kg] | pED50 [3] | ED50 [3] [µmol/kg] | ED50 [4] [µmol/kg] | Activity [5] [%] | Activity [6] [s] | Activity [7] [s] | Activity [8] [s] |
| --- | --- | --- | --- | --- | --- | --- | --- | --- | --- |
| O=C(/C=C/c1ccco1)Nc1nc2ccc([N+](=O)[O-])cc2s1 | 1.39 | 834 | 3.22 | 597 | – | – | – | – | – |
| O=C(/C=C/c1ccccc1)Nc1nc2ccc([N+](=O)[O-])cc2s1 | 1.3 | 633 | 3.31 | 485 | – | – | – | – | – |
| CC(=O)N1N=C(Nc2nc3ccccc3s2)CC1c1ccc(O)cc1 (configuration not stated) | 2.06 | 513 | 3.6 | 249 | – | – | – | – | – |
| COc1ccc(C2CC(Nc3nc4ccc([N+](=O)[O-])cc4s3)=NN2C(C)=O)cc1 (configuration not stated) | 1.69 | 246 | 3.84 | 145 | 149 | – | – | – | – |
| CC(=O)N1N=C(Nc2nc3ccc([N+](=O)[O-])cc3s2)CC1c1ccc(O)cc1 (configuration not stated) | 1.29 | 210 | 3.79 | 162 | – | – | – | – | – |
| O=C(/C=C/c1ccc(O)cc1)Nc1nc2ccc([N+](=O)[O-])cc2s1 | 1.57 | 602 | 3.42 | 382 | – | – | – | – | – |
| Cc1ccc2nc(NC(=O)/C=C/c3ccccc3)sc2c1 | 1.4 | 534 | 3.42 | 380 | – | – | – | – | – |
| O=C(/C=C/c1ccccc1)Nc1nc2ccc(Cl)cc2s1 | 1.34 | 570 | 3.37 | 425 | – | – | – | – | – |
| CC(=O)N1N=C(Nc2nc3ccc(C)cc3s2)CC1c1ccco1 (configuration not stated) | 1.51 | 243 | 3.79 | 160 | – | – | – | – | – |
| COc1ccc(C2CC(Nc3nc4ccccc4s3)=NN2C(C)=O)cc1 (configuration not stated) | 1.63 | 369 | 3.65 | 226 | – | – | – | – | – |
| COc1ccc(C2CC(Nc3nc4ccc(Cl)cc4s3)=NN2C(C)=O)cc1 (configuration not stated) | 2.01 | 187 | 4.03 | 93.3 | 97.3 | 35.91 | 88 | – | – |
| Cc1ccc2nc(NC(=O)/C=C/c3ccc(O)cc3)sc2c1 | 1.42 | 387 | 3.57 | 271 | – | – | – | – | – |
| COc1ccc(C2CC(Nc3nc4ccc([N+](=O)[O-])cc4s3)=NN2C(C)=O)cc1O (configuration not stated) | 1.43 | 256 | 3.75 | 178 | – | – | – | – | – |
| O=C(/C=C/c1ccc(O)cc1)Nc1nc2ccccc2s1 | 1.78 | 925 | 3.29 | 517 | – | – | – | – | – |
| O=C(/C=C/c1ccco1)Nc1nc2ccc(Cl)cc2s1 | 1.2 | 658 | 3.26 | 544 | – | – | – | – | – |
| O=C(/C=C/c1ccccc1)Nc1nc2ccccc2s1 | 1.28 | 832 | 3.19 | 646 | – | – | – | – | – |
| COc1ccc(/C=C/C(=O)Nc2nc3ccccc3s2)cc1 | 1.24 | 540 | 3.36 | 435 | – | – | – | – | – |
| O=C(/C=C/c1ccc(Cl)cc1)Nc1nc2ccccc2s1 | 1.1 | 402 | 3.44 | 367 | – | – | – | – | – |
| CC(=O)N1N=C(Nc2nc3ccc([N+](=O)[O-])cc3s2)CC1c1ccco1 (configuration not stated) | 1.29 | 355 | 3.56 | 274 | – | – | – | – | – |
| Cc1ccc2nc(NC(=O)/C=C/c3ccco3)sc2c1 | 1.19 | 603 | 3.3 | 505 | – | – | – | – | – |
| O=C(/C=C/c1ccco1)Nc1nc2ccccc2s1 | 1.15 | 898 | 3.11 | 781 | – | – | – | – | – |
| O=C1NC(=O)C(c2ccccc2)(c2ccccc2)N1 [PHENYTOIN] | 8.01 | 110 | – | 13.8 | – | – | – | – | – |
| COc1ccc(C2CC(Nc3nc4ccccc4s3)=NN2C(C)=O)cc1O (configuration not stated) | 1.47 | 382 | 3.59 | 259 | – | – | – | – | – |

| Structure (SMILES) | PI [1] | TD50 at 1 min [2] [µmol/kg] | pED50 [3] | ED50 [3] [µmol/kg] | ED50 [4] [µmol/kg] | Activity [5] [%] | Activity [6] [s] | Activity [7] [s] | Activity [8] [s] |
| --- | --- | --- | --- | --- | --- | --- | --- | --- | --- |
| CC(=O)N1N=C(Nc2nc3ccccc3s2)CC1c1ccco1 (configuration not stated) | 1.41 | 538 | 3.42 | 382 | – | – | – | – | – |
| Cc1ccc2nc(NC(=O)/C=C/c3ccc(Cl)cc3)sc2c1 | 2.67 | 408 | 3.82 | 152 | – | – | – | – | – |
| O=C(/C=C/c1ccc(Cl)cc1)Nc1nc2ccc([N+](=O)[O-])cc2s1 | 3.03 | 787 | 3.59 | 259 | – | – | – | – | – |
| COc1ccc(/C=C/C(=O)Nc2nc3ccc([N+](=O)[O-])cc3s2)cc1O | 2.13 | 793 | 3.43 | 372 | – | – | – | – | – |
| COc1ccc(C2CC(Nc3nc4ccc(Cl)cc4s3)=NN2C(C)=O)cc1O (configuration not stated) | 2.16 | 276 | 3.89 | 127 | 132 | – | – | – | – |
| O=C(/C=C/c1ccc(Cl)cc1)Nc1nc2ccc(Cl)cc2s1 | 2.82 | 576 | 3.69 | 204 | – | – | – | – | – |
| CC(=O)N1N=C(Nc2nc3ccc(C)cc3s2)CC1c1ccccc1 (configuration not stated) | 2.49 | 265 | 3.97 | 106 | 112 | 23.93 | – | 151 | – |
| CC(=O)N1N=C(Nc2nc3ccc(Cl)cc3s2)CC1c1ccco1 (configuration not stated) | 1.82 | 387 | 3.67 | 212 | – | – | – | – | – |
| CC(=O)N1N=C(Nc2nc3ccc(Cl)cc3s2)CC1c1ccccc1 (configuration not stated) | 1.52 | 245 | 3.79 | 161 | – | – | – | – | – |
| COc1ccc(/C=C/C(=O)Nc2nc3ccc(C)cc3s2)cc1 | 2.24 | 468 | 3.68 | 209 | – | – | – | – | – |
| CC(=O)N1N=C(Nc2nc3ccc(Cl)cc3s2)CC1c1ccc(Cl)cc1 (configuration not stated) | 4.35 | 345 | 4.1 | 79.5 | 81.5 | 31.66 | – | – | 134 |
| CC(=O)N1N=C(Nc2nc3ccc([N+](=O)[O-])cc3s2)CC1c1ccccc1 (configuration not stated) | 1.65 | 357 | 3.67 | 216 | – | – | – | – | – |
| COc1ccc(/C=C/C(=O)Nc2nc3ccc(Cl)cc3s2)cc1O | 1.46 | 470 | 3.51 | 320 | – | – | – | – | – |
| CC(=O)N1N=C(Nc2nc3ccccc3s2)CC1c1ccccc1 (configuration not stated) | 1.57 | 498 | 3.5 | 315 | – | – | – | – | – |
| COc1ccc(/C=C/C(=O)Nc2nc3ccc([N+](=O)[O-])cc3s2)cc1 | 1.47 | 466 | 3.5 | 315 | – | – | – | – | – |
| CC(=O)N1N=C(Nc2nc3ccc([N+](=O)[O-])cc3s2)CC1c1ccc(Cl)cc1 (configuration not stated) | 2.48 | 328 | 3.88 | 132 | 138 | – | – | – | – |
| COc1ccc(/C=C/C(=O)Nc2nc3ccccc3s2)cc1O | 1.12 | 556 | 3.31 | 495 | – | – | – | – | – |
| O=C(/C=C/c1ccc(O)cc1)Nc1nc2ccc(Cl)cc2s1 | 1.28 | 413 | 3.49 | 322 | – | – | – | – | – |
| COc1ccc(/C=C/C(=O)Nc2nc3ccc(C)cc3s2)cc1O | 1.18 | 321 | 3.57 | 271 | – | – | – | – | – |
| COc1ccc(/C=C/C(=O)Nc2nc3ccc(Cl)cc3s2)cc1 | 1.79 | 465 | 3.59 | 259 | – | – | – | – | – |
| CC(=O)N1N=C(Nc2nc3ccc(Cl)cc3s2)CC1c1ccc(O)cc1 (configuration not stated) | 1.97 | 210 | 3.97 | 106 | 107 | – | – | – | – |
| CC(=O)N1N=C(Nc2nc3ccccc3s2)CC1c1ccc(Cl)cc1 (configuration not stated) | 1.73 | 364 | 3.68 | 209 | – | – | – | – | – |
